# Assay results from different studies.
# Compare with care: the assays were run in different laboratories.
# Cell line: A549
# Observed: cell growth or viability
SMILES,method,time,IC50 [nM]
N.N.[Cl][Pt][Cl],MTT,48 h,9240
CC[C@@]1(OC(=O)[C@@H](N)C(C)C)C(=O)OCc2c1cc1n(c2=O)Cc2cc3cc4c(cc3nc2-1)OCO4,MTT,,89
Nc1cc(I)c(I)cc1N,,72 h,25000
COc1cccc2c1C(=O)c1c(O)c3c(c(O)c1C2=O)C[C@@](O)(C(=O)CO)C[C@@H]3O[C@H]1C[C@H](N)[C@H](O[C@@H]2CCCCO2)[C@H](C)O1,MTT,12 h,5800
Cc1cccc(-n2ncc(Cl)c(Cl)c2=O)c1,resazurin,96 h,1400
CC1=C(O)C(=O)C=C2C1=CC=C1[C@@]2(C)CC[C@@]2(C)[C@@H]3C[C@](C)(C(=O)O)CC[C@]3(C)CC[C@]12C,MTT,48 h,5340
O=C(N/N=C1\C(=O)N(Cc2ccccc2)c2ccc(F)cc21)c1cc2ccccc2[nH]1,,,1410
CC[C@@]1(OC(=O)[C@@H](N)CCCCN)C(=O)OCc2c1cc1n(c2=O)Cc2cc3cc4c(cc3nc2-1)OCO4,MTT,,88
CSC(=NNC(=O)c1ccc(Cl)c(Cl)c1)SC,MTT,5 days,69000
COc1ccc2c(c1)/C(=N/NC(=O)c1cc3ccccc3[nH]1)C(=O)N2Cc1ccccc1,,,640
COc1c2c(cc3c1OCO3)[C@]13C=C[C@H](OC)C[C@@H]1[N@](C2)C[C@H]3OC(=O)c1ccoc1,WST-1,,> 10000
CC[C@@]1(OC(=O)C(C)c2cccc(C(=O)c3ccccc3)c2)C(=O)OCc2c1cc1n(c2=O)Cc2cc3cc4c(cc3nc2-1)OCO4 (some centres unmarked),MTT,,289
COc1c2c(cc3c1OCO3)[C@]13C=C[C@H](OC)C[C@@H]1[N@](C2)C[C@H]3OC(=O)c1ccc2ccccc2c1,WST-1,,> 10000
O=C(N/N=C1\C(=O)N(Cc2ccccc2)c2ccc(Cl)cc21)c1cc2ccccc2[nH]1,,72 h,1330
CC[C@@]1(OC(=O)[C@@H](N)Cc2ccccc2)C(=O)OCc2c1cc1n(c2=O)Cc2cc3cc4c(cc3nc2-1)OCO4,MTT,,36
C=CCc1cc(OC)c2c(c1)OCO2,SRB,,359000
CC[C@@]1(O)C(=O)OCc2c1cc1n(c2=O)Cc2cc3cc4c(cc3nc2-1)OCO4,MTT,72 h,29
N.N.[Cl][Pt][Cl],MTT,24 h,5350
O=C(N/N=C1\C(=O)N(Cc2ccccc2)c2ccc(Br)cc21)c1cc2ccccc2[nH]1,,,650
CC[C@@]1(OC(=O)Cc2c(C)n(C(=O)c3ccc(Cl)cc3)c3ccc(OC)cc23)C(=O)OCc2c1cc1n(c2=O)Cc2cc3cc4c(cc3nc2-1)OCO4,MTT,,263
